# Screening results (PubChem)
# UCH37 inh = blocks the human deubiquitinase UCH37. AID 588478. hit rate 0.33% among 330,000. purified proteasome/UCH37, Ub-AMC cleavage fluorescence. inhibition, % (no concentration beside the values). Q9Y5K5;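 active = mean inhibition over replicate wells above about 20%, limit read from the data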;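 also: 0% = compound-free wells with enzyme and 100% = wells lacking proteasome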
# Target sequence (Q9Y5K5 whole entry, looked up): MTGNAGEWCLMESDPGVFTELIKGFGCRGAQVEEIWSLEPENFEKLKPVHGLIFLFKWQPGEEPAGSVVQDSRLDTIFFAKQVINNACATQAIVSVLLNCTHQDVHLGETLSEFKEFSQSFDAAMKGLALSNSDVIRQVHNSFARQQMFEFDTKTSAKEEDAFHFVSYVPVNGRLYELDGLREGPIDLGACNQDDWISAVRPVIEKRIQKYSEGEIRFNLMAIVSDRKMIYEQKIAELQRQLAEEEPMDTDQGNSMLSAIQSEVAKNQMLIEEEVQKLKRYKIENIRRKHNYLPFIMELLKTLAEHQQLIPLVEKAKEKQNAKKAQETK
#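 system = Proteasome-associated human UCH37 deubiquitinase | amount = 0.15 nM proteasome as dispensed | medium = pH 7.4 Tris-HCl (50 mM) with ovalbumin, ATP-MgCl2, DTT | incubation = 30 min preincubation with enzyme, 25 min cleavage at room temperature | detection = AMC fluorescence 355/460 nm | read-out basis = percent inhibition | controls = no-proteasome and no-compound wells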
# NSD2 inh = NSD2 (human) methyltransferase inhibition. hit rate 0.54% among 310,000. NSD2 peptide methylation, AlphaScreen, 120 min. inhibition, % at 12.5 µM; in the data active = inhibition above about 50%
# LEDGF integ inh = blocks HIV-1 LEDGF/p75-dependent DNA integration | TR-FRET IN-LEDGF/p75 DNA integration, Eu/Cy5 | inhibition, % at 3.7 µM | hit rate 0.64% among 370,000;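 active = inhibition above the screen-wide mean plus 3 SD, cut at about 13% in these data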;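 also: signal is the Cy5 over europium emission ratio at 671 and 618 nm; 0% = plate median of compound wells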
# Casp6 inh = blocks human caspase-6 cleavage activity | P55212 | purified caspase-6, Z-VEID-R110 cleavage fluorescence | inhibition, % at 12.5 µM | hit rate 0.53% among 350,000;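 active = mean inhibition across replicates at least about 35%, with every replicate also reaching that limit, limit read from the data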;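 also: 0% = median of neutral control wells and 100% = no fluorescence left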
# Target sequence (P55212 24-179 limits assumed): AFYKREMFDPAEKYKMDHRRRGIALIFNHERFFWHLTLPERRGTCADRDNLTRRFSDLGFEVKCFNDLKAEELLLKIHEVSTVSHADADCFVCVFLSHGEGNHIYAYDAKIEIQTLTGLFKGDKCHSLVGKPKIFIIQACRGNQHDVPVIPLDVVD
# Target sequence (P55212 194-293 limits assumed): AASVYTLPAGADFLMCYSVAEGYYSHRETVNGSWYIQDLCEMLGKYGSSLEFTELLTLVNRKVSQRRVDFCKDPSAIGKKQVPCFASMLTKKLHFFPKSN
# TDP2 inh = blocks human TDP2 phosphodiesterase activity. recombinant TDP2, T5PNP hydrolysis, p-nitrophenol absorbance 415 nm. inhibition, % at 12.8 µM. hit rate 0.34% among 370,000;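 active = inhibition above the mean of all tested compounds plus 3 SD, set per campaign, cut at about 25% in these data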;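 also: 0% = DMSO with enzyme and 100% = buffer with substrate but no TDP2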
#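 Material: recombinant human TDP2; quantity: TDP2 enzyme at 120 nM final; medium: Tris-HCl pH 7.5 with MgCl2; compound: single concentration, 12.8 µM nominal, with 1% DMSO; incubation: 2 h enzyme incubation at 37 °C; signal: epi absorbance; measure: percent inhibition; benchmarks: high control without enzyme, low control DMSO plus TDP2; repeats: singlicate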
# AlphaScreen art = interferes with AlphaScreen signal, flagging NSD2 false positives; shares compounds with NSD2 inh; AlphaScreen artifact counterscreen, preloaded methylated H4 peptide; AC35, µM (top dose mostly 10 µM), without a hit: at the highest dose activity change, negative = signal loss; hit rate 9.4% among 1,500; call rule not given here
# The depositor's hits bear a star; i = inactive; . = no result given. An excerpt weighted towards active compounds, which were near 1.3% of everything screened.
SMILES,UCH37 inh,NSD2 inh,LEDGF integ inh,Casp6 inh,TDP2 inh,AlphaScreen art
Cc1cccc(N2C(=O)CSC2=NNC(=O)c2ccc(Cl)cc2)c1C,5,.,.,.,.,.
C=CCn1c(SCCN2CCOCC2)nc2c1c(=O)[nH]c(=O)n2C,1,2,0,.,0,.
Cc1cc(Cl)ccc1NC(=O)CN1CCCC1,1,1,3,2,11,.
O=C(ON=C1CCCc2occc21)c1ccccc1,3,.,.,.,.,.
O=C(C[n+]1ccccc1)NN=Cc1cc(Br)cc(Br)c1O,4,.,.,.,.,.
COc1ccc(C(=O)Nc2c3c(nn2-c2ccc(Cl)cc2)CS(=O)(=O)C3)cc1,0,69*,2,-2,10,-1%
NC(=O)Nc1ccc(C(=O)OCC(=O)N(Cc2ccccc2)C2CCS(=O)(=O)C2)cc1 (configuration not stated),2,-2,-2,5,-1,.
CN(C)CCNc1nc(-c2ccco2)c2c(c1C#N)CC(C)(C)OC2,-117,127*,-1,.,9,-1%
CN(C)c1cc(N/N=C/c2ccc(Cl)cc2)nc(N(C)C)n1,.,100*,-2,1,-6,-4%
O=C(Nc1cc(Cl)ccc1-n1cncn1)c1cccs1,1,68*,-1,-4,-3,-1%
N=C1SCC(=O)N1c1ncc(Cc2ccccc2Cl)s1,2,-1,5,1,-4,.
COCCCNC(=S)Nc1cccc2ncccc12,3,86*,-3,1,12,-1%
CC(C)(C)c1cc(C(=O)N/N=C/c2ccncc2)n[nH]1,.,55*,5,5,-2,1%
O=C(NNC(=O)C1CCN(S(=O)(=O)c2ccc(Cl)cc2)CC1)c1ccccc1,4,21,2,-6,13,.
O=c1oc(-c2ccco2)nc2c1cnn2-c1ccccc1,-2,-3,4,.,-3,.
CN1C(=O)CSC1=NNC(=O)COc1cccc2cccnc12,4,.,.,.,.,.
CCOC(=O)C(C(=O)OCC)c1cc(Br)c2noc3c2c1C(=O)c1ccccc1-3,1,97*,9,.,6,-14%
CN(C)c1ccc(C=NNc2nc(-c3ccccc3)cc(=O)[nH]2)cc1,1,.,.,.,.,.
C/[N+]([O-])=C1\Cc2ccccc2C1=O,2,61*,1,.,-16,0%
c1coc(-c2cnc3ccccc3n2)c1,.,1,4,8,5,.
COc1ccc(C=NNC(=O)c2ccn[nH]2)cc1Cn1cc([N+](=O)[O-])cn1,6,.,.,.,.,.
COc1cc(/C=C2\C(=N)N3N=C(S(C)(=O)=O)SC3=NC2=O)ccc1OCCOc1ccc(C)cc1,5,6,6,16,7,.
Cc1cc(=O)n(Cc2ccccc2)c(O)c1C#N,-6,53*,3,12,2,-7%
Cn1c(CSCc2ccccc2)nnc1SCC(=O)Nc1nccs1,-1,120*,0,.,-2,-1%
N=C1/C(=C\c2ccc(Br)o2)C(=O)N=C2SC(CC(=O)N3CCCCC3)=NN12,10,67*,8,-1,7,-5%
SMILES,UCH37 inh,NSD2 inh,LEDGF integ inh,Casp6 inh,TDP2 inh,AlphaScreen art
Cc1ccc(NC(=O)CSc2sc3c(O)cc(=O)[nH]c3c2C#N)c(F)c1,.,.,4,29,19,.
Cn1cc(-c2ccccc2C(N)=O)c(=O)c2ccccc21,-3,56*,-4,1,4,-1%
CCOC(=O)c1cc(-c2ccc(N3CCOCC3)cc2)nn1-c1ccccc1,-3,2,-1,1,6,.
CCOC(=O)C1CCCN(C(=O)c2ccc(S(=O)(=O)Nc3ccccc3OC)cc2)C1 (configuration not stated),1,54*,-5,-40,2,2%
N#CC(=NNc1ccc(OC(F)(F)F)cc1)C(N)=S,5,.,.,.,.,.
OC(CN1CCN(Cc2ccc3c(c2)OCO3)CC1)c1c[nH]c2ccccc12 (configuration not stated),.,12,4,.,-6,.
CN1c2cccc3cccc(c23)N(C)C1(C)C,-320,95*,2,.,13,-5%
Cc1cccc(C)c1NC(=O)c1c[nH]c2ccccc12,1,143*,-2,-2,8,3%
O=c1c2c(n3cnnc3n1-c1ccccc1)-c1ccccc1CC21CCCC1,-1,102*,-5,-2,-3,-8%
O=C(/C=C/c1ccc(OCCCF)cc1)N1CCN(Cc2ccccc2)CC1,2,70*,-1,-4,-2,-2%
CCOC(=O)C1(C)CCCN1C(=O)c1cccc(F)c1 (configuration not stated),.,59*,5,-3,-8,1%
CNC(=O)COC(=O)/C=C/c1cccs1,4,79*,-6,-1,-11,-5%
COc1ccc(CC(=O)Oc2ccc(C)cc2C)cc1,4,-5,-2,-1,-10,.
COc1ccc(C2=NNC(c3cccs3)=Nc3ccc(OC)cc32)cc1,-7,51*,0,.,-8,-14%
Cc1cc(C)c2c(c1)N[C@H](c1cccs1)[C@@H]1CCO[C@H]21,4,50*,3,-2,5,-1%
COc1ccc(C(=O)Nn2c(SCC(=O)c3ccc(Cl)cc3)nc3ccccc3c2=O)cc1,2,116*,0,.,-13,-4%
Cc1ccccc1N(C(=O)c1snc(C(N)=O)c1N)C(C)C(=O)NC1CCCCC1 (configuration not stated),.,78*,2,1,-7,2%
CCOC(=O)N1CCN(c2cc(=O)n(-c3ccccc3C)c(=O)[nH]2)CC1,1,11,0,0,-7,.
COc1ccc(CC(=O)O/N=C(\N)Cc2cccc3ccccc23)cc1OC,.,-2,-3,-2,7,.
COc1cc(C=NNC(=O)Cc2nnc(NC(=O)c3ccccc3)s2)ccc1O,3,.,.,.,.,.
CCO/C=C/C(=O)N(C)CCC#N,-2,125*,-2,.,6,-7%
O=C(NN=CC1=Cc2ccccc2OC1)c1ccncc1,-112,.,.,.,.,.
Cc1cccnc1NC(=O)c1ccc(S(=O)(=O)N2CC(C)OC(C)C2)cc1 (configuration not stated),2,50*,-5,11,-8,-1%
OCC1(Cc2cccc(C(F)(F)F)c2)CCN(Cc2cc(F)cc(F)c2)CC1,2,-6,4,.,-17,.
CCc1cc(C(=O)O)c(NC(=O)/C=C/c2ccc(OC)cc2)s1,19,0,5,2,-11,.
C[C@@H]1CN([C@H](C)CO)C(=O)CCCn2nncc2CO[C@H]1CN(C)S(=O)(=O)c1ccc(Oc2ccccc2)nc1,.,.,-1,-1,-1,.
